Active and inactive are the calls of the source. No cut-off for these calls is given here.
Columns and labels:
[1] = test system: PC-3; assay: Antiproliferative activity against human PC-3 cells after 48 hrs by MTT assay; format: functional, cell-based; conditions: PC-3, 48 h
Outline: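 PC3 cells grown in RPMI 1640 with 10% FBS and 1% penicillin/streptomycin at 37 °C, 5% CO2, seeded at 10000 cells/well. Treated 48 h across 20 µM–0.001 µM. MTT (5 mg/mL in PBS) added for 4 h, then DMSO solubilization and absorbance at 550 nm. Four-parameter nonlinear fit of % inhibition.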

[2] = Metabolic stability in dog liver microsomes assessed as parent compound remaining at 10 uM remaining after 120 mins in presence of NADPH by HPLC analysis; format: ADME, Canis lupus familiaris, Microsome; conditions: read-out: Stabilty
Outline: (§1)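 Compound at 10 µM was incubated with 0.5 mg/mL liver microsomes and 1 mM NADPH (final). Samples were taken at 0, 15, 30, 60 and 120 min and stopped with acetonitrile, then centrifuged and the supernatant analysed by HPLC. Percent parent remaining was set relative to the 0 min peak area (100%).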

[3] = Metabolic stability in mouse liver microsomes assessed as parent compound remaining at 10 uM remaining after 120 mins in presence of NADPH by HPLC analysis; format: ADME, Microsome; conditions: read-out: Stabilty; outline: as §1
[4] = Metabolic stability in human liver microsomes assessed as parent compound remaining at 10 uM remaining after 120 mins in presence of NADPH by HPLC analysis; format: ADME, Microsome; conditions: read-out: Stabilty; outline: as §1
[5] = molecular target: Dual specificity mitogen-activated protein kinase kinase 1 (Homo sapiens) (UniProt Q02750); assay: Inhibition of human MEK1 at 1 uM using fluorescently labeled peptide substrate measured after 3 hrs by microfluidic mobility shift assay relative to control
Sequence of Dual specificity mitogen-activated protein kinase kinase 1 (Homo sapiens) (Q02750 whole entry): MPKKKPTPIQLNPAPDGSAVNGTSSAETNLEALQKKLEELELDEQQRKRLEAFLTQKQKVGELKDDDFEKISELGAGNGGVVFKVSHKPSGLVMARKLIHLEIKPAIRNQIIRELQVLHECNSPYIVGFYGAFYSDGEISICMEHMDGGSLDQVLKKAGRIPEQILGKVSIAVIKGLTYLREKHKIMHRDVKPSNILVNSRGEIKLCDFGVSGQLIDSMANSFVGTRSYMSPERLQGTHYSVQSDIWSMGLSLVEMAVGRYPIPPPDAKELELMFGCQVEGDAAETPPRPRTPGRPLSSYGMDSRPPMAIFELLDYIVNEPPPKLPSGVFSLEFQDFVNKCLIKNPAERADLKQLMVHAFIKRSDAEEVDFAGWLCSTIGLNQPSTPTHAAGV
Outline: (§2)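 Single-concentration screen at 1 µM in duplicate, 1% final DMSO. Kinase (typically 1 nM), fluorescently labeled peptide substrate (typically 1 µM), ATP at Km and Mg²⁺ incubated about 3 h at 25 °C, then EDTA-quenched. Substrate and phosphorylated product separated by microfluidic electrophoresis and quantified by fluorescence.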

[6] = molecular target: Phosphatidylinositol 4,5-bisphosphate 3-kinase catalytic subunit delta isoform (Homo sapiens) (UniProt O00329); assay: Inhibition of human PI3kdelta at 1 uM using fluorescently labeled peptide substrate measured after 3 hrs by microfluidic mobility shift assay relative to control; outline: as §2
Sequence of Phosphatidylinositol 4,5-bisphosphate 3-kinase catalytic subunit delta isoform (Homo sapiens) (O00329 whole entry, canonical isoform): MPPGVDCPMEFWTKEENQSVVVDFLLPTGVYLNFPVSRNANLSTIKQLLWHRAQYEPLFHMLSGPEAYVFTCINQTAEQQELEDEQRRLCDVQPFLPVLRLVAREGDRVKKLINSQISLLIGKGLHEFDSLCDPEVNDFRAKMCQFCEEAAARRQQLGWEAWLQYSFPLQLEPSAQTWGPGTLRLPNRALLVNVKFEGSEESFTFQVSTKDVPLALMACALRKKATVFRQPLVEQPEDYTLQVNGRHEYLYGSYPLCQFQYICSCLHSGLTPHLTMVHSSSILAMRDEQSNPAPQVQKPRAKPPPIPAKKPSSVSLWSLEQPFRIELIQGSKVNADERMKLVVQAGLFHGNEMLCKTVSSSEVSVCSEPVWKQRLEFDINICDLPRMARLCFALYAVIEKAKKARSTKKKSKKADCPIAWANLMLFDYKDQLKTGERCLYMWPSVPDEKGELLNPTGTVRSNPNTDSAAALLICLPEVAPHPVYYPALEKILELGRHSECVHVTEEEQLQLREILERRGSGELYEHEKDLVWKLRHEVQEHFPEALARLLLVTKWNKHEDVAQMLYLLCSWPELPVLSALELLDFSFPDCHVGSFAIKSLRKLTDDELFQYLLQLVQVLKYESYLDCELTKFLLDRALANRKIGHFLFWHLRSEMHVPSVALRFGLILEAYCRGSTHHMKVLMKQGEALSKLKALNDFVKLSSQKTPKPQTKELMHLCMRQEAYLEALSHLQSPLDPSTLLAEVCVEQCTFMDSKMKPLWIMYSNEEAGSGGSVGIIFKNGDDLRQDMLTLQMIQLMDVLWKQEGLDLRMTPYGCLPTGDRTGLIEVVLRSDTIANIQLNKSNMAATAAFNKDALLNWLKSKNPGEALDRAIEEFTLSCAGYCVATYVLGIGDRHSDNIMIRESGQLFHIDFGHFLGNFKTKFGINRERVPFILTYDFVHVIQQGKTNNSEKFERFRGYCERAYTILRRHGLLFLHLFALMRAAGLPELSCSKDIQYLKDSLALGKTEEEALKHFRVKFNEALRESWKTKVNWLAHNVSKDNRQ

[7] = molecular target: Phosphatidylinositol 4-kinase beta (Homo sapiens) (UniProt Q9UBF8); assay: Inhibition of human PI4kbeta at 1 uM using fluorescently labeled peptide substrate measured after 3 hrs by microfluidic mobility shift assay relative to control; outline: as §2
Sequence of Phosphatidylinositol 4-kinase beta (Homo sapiens) (Q9UBF8 2-816 limits assumed): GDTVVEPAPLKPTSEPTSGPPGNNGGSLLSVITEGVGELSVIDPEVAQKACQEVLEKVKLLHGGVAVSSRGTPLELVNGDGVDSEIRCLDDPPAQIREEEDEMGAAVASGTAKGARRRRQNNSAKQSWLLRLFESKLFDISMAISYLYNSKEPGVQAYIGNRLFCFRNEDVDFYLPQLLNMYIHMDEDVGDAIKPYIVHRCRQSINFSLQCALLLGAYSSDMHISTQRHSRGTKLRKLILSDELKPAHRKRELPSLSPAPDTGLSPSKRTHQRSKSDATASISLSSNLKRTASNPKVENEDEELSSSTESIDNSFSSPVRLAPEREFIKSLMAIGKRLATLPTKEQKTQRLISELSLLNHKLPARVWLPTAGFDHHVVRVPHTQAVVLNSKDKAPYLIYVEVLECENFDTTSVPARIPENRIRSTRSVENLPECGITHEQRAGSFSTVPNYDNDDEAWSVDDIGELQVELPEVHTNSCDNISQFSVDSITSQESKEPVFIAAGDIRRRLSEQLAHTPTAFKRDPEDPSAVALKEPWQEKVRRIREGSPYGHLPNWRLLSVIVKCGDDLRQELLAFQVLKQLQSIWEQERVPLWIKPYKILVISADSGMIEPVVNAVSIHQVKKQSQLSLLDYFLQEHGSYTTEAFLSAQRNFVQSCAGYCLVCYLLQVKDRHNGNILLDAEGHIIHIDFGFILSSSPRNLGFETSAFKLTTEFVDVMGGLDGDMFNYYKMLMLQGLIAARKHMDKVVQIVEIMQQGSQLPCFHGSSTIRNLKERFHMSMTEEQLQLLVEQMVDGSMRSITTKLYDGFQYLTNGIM

[8] = molecular target: Sphingosine kinase 1 (Homo sapiens) (UniProt Q9NYA1); assay: Inhibition of human SPHK1 at 1 uM using fluorescently labeled peptide substrate measured after 3 hrs by microfluidic mobility shift assay relative to control; outline: as §2
Sequence of Sphingosine kinase 1 (Homo sapiens) (Q9NYA1 whole entry): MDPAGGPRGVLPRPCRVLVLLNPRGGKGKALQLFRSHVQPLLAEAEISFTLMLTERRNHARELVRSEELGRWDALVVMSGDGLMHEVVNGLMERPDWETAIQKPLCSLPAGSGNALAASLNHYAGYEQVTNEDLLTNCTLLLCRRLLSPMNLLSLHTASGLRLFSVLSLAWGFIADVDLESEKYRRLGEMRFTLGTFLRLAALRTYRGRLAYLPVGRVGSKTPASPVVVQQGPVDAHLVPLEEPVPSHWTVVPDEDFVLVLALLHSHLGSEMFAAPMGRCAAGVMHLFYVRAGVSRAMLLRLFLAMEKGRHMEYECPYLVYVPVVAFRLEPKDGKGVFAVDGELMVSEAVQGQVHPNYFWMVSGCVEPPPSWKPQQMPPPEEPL

[9] = molecular target: Cyclin-dependent kinase 7 (Homo sapiens) (UniProt P50613); assay: Inhibition of human CDK7 at 1 uM using fluorescently labeled peptide substrate measured after 3 hrs by microfluidic mobility shift assay relative to control; outline: as §2
Sequence of Cyclin-dependent kinase 7 (Homo sapiens) (P50613 whole entry): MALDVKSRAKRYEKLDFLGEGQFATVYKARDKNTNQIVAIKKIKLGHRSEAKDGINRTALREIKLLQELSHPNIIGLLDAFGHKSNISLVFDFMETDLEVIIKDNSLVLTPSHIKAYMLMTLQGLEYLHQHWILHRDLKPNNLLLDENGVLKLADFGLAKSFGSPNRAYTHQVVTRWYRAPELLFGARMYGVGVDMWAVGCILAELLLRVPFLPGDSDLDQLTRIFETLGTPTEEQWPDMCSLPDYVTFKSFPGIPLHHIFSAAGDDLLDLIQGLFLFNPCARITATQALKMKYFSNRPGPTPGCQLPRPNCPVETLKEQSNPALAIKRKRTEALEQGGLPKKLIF

[10] = AUC in Swiss mouse at 1 mg/kg, po via gavage by LC-MS/MS analysis; format: ADME, organism-based; design: dose 1 mg/kg; conditions: in vivo
Outline: (§3)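 Female Swiss mice (n=3/group), fasted overnight, given single oral gavage dose in 0.5% CMC/0.5% Tween 80 (10 mL/kg) at 1, 3 or 10 mg/kg. Serial blood sampling at 0.16–8 h into heparinized tubes. Plasma extracted with acetonitrile containing verapamil internal standard and quantified by LC-MS/MS. Cmax, Tmax, AUC and t1/2 derived from the concentration–time profile.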

[11] = AUC in Swiss mouse at 10 mg/kg, po via gavage by LC-MS/MS analysis; format: ADME, organism-based; design: dose 10 mg/kg; conditions: in vivo; outline: as §3
[12] = Toxicity in Swiss mouse assessed as change in feces at 10 mg/kg, po administered twice daily via gavage for 5 days and measuring daily during compound dosing; format: organism-based; conditions: in vivo, 120 h, time 5 day
Outline: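 Female Swiss mice (3 treated, 2 vehicle controls) received oral gavage twice daily for 5 days, with compound formulated in 0.5% CMC and Tween 80. Body weight, body temperature, body coat, feed intake, eyes, feces and general activity were observed daily.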

[13] = Toxicity in Swiss mouse assessed as piloerection at 30 mg/kg, po administered twice daily via gavage for 12 days and measured on day 9; format: organism-based; conditions: in vivo, 288 h, time 12 day
Outline: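 Female Swiss mice (4 treated, 2 controls) were gavaged twice daily for 12 days, with compound in 0.5% CMC and Tween 80. Clinical signs including body coat, body weight, temperature, feed intake and general activity were monitored daily.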

[14] = Toxicity in Swiss mouse assessed as morphological changes in kidney at 30 mg/kg, po administered twice daily via gavage for 5 days and measured post last dose; format: organism-based; conditions: in vivo, 120 h, time 5 day
Outline: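 Female Swiss mice (3 treated, 2 controls) were gavaged twice daily for 5 days, with compound in 0.5% CMC and Tween 80. After the last dosing the animals were sacrificed. Liver, kidney, lung, uterus and brain were excised and inspected visually for morphology and color change.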

[15] = Drug level in Swiss mouse liver at 30 mg/kg, po administered twice daily via gavage for 5 days and measured post last dose by LC-MS/MS analysis; format: ADME, organism-based; conditions: time 5 day, read-out: Drug uptake
Outline: (§4)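 Female Swiss mice (n=3) given 30 mg/kg in 0.5% CMC/Tween 80 by oral gavage twice daily for 5 days, with two vehicle controls. After sacrifice, liver, kidney, lung, uterus and brain were collected, homogenized in water and solvent-extracted. Drug concentration (ng/g) measured by LC-MS/MS.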

[16] = Drug level in Swiss mouse lung at 30 mg/kg, po administered twice daily via gavage for 5 days and measured post last dose by LC-MS/MS analysis; format: ADME, organism-based; conditions: time 5 day, read-out: Drug uptake; outline: as §4
[17] = Drug level in Swiss mouse brain at 30 mg/kg, po administered twice daily via gavage for 5 days and measured post last dose by LC-MS/MS analysis; format: ADME, organism-based; conditions: in vivo, 120 h, time 5 day; outline: as §4
[18] = test system: HCT-116; assay: Antitumor activity against human HCT-116 cells xenografted in CD1 nude mouse assessed as tumor growth inhibition at 2.5 mg/kg, po administered once daily for 21 days and measured on day 3; format: functional, organism-based; conditions: time 21.0 day
Outline: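 Female CD1 nude mice bearing subcutaneous HCT116 xenografts, randomized at average tumor size 120–130 mm³, five per group. Dosed orally once daily at 2.5, 5, 10 or 20 mg/kg for 21 days alongside a vehicle control. Caliper measurement of tumor volume as (width² × length)/2, monitored every third day.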

[19] = test system: SK-OV-3; assay: Antitumor activity against human SK-OV-3 cells xenografted in CD1 nude mouse assessed as tumor growth inhibition at 2.5 mg/kg, po administered once daily for 27 days and measured on day 3; format: functional, organism-based; conditions: time 27.0 day
Outline: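 Female CD1 nude mice bearing subcutaneous SK-OV-3 xenografts, randomized at average tumor size 120–130 mm³, five per group. Given oral doses of 2.5, 5 or 10 mg/kg once daily for 27 days alongside a vehicle control. Tumor volume from caliper length and width as (width² × length)/2, tracked every third day. Two-way ANOVA with Dunnett's test, n=5.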

**Q.** With `CN(C)C(=O)c1ccc(Oc2nc(-c3cnc(N)s3)nc(N3CCOCC3)n2)cc1` as the molecule, how does the EC50 [1] read?
**A.** Its EC50 is 480 nM.

**Q.** And the remaining at 2 h, 10 µM [2]?
**A.** Its remaining at 2 h, 10 µM is 105%.

**Q.** And the remaining at 2 h, 10 µM [3]?
**A.** The remaining at 2 h, 10 µM was 103%.

**Q.** What about the remaining at 2 h, 10 µM [4] of the same molecule?
**A.** Its remaining at 2 h, 10 µM is 98%.

**Q.** And the inhibition [5]?
**A.** Its inhibition is 0%.

**Q.** What about the inhibition [6] of the same molecule?
**A.** Its inhibition is 88%.

**Q.** What about the inhibition [7] of the same molecule?
**A.** The inhibition was -3%.

**Q.** What about the inhibition [8] of the same molecule?
**A.** The inhibition was -1%.

**Q.** And the inhibition [9]?
**A.** The inhibition was -10%.

**Q.** What about the AUC [10] of the same molecule?
**A.** The AUC was 26.9 µM·h.

**Q.** What about the AUC [11] of the same molecule?
**A.** Its AUC is 76.4 µM·h.

**Q.** And the Activity [12]?
**A.** The Activity was “Non-Toxic”.

**Q.** What about the Activity [13] of the same molecule?
**A.** Its Activity is “Toxic”.

**Q.** What about the Activity [14] of the same molecule?
**A.** Its Activity is “Non-Toxic”.

**Q.** What about the concentration at 120 h [15] of the same molecule?
**A.** The concentration at 120 h was 85 ng/g.

**Q.** And the concentration at 120 h [16]?
**A.** The concentration at 120 h was 50 ng/g.

**Q.** And the Drug uptake [17]?
**A.** The Drug uptake was “Not Active”.

**Q.** And the TGI [18]?
**A.** The TGI was “Active”.

**Q.** And the TGI [19]?
**A.** The TGI was “Active”.
